This passage reports IC50 results from BindingDB's records for doi:10.1021/jm4005048 (Northwestern University, 2013).

pIC50: −log10 of the molar value.

The pIC50 is the negative decadic logarithm of the IC50, by convention in mol/L.

Chain of Voltage-dependent L-type calcium channel subunit alpha-1C (P15381 whole entry): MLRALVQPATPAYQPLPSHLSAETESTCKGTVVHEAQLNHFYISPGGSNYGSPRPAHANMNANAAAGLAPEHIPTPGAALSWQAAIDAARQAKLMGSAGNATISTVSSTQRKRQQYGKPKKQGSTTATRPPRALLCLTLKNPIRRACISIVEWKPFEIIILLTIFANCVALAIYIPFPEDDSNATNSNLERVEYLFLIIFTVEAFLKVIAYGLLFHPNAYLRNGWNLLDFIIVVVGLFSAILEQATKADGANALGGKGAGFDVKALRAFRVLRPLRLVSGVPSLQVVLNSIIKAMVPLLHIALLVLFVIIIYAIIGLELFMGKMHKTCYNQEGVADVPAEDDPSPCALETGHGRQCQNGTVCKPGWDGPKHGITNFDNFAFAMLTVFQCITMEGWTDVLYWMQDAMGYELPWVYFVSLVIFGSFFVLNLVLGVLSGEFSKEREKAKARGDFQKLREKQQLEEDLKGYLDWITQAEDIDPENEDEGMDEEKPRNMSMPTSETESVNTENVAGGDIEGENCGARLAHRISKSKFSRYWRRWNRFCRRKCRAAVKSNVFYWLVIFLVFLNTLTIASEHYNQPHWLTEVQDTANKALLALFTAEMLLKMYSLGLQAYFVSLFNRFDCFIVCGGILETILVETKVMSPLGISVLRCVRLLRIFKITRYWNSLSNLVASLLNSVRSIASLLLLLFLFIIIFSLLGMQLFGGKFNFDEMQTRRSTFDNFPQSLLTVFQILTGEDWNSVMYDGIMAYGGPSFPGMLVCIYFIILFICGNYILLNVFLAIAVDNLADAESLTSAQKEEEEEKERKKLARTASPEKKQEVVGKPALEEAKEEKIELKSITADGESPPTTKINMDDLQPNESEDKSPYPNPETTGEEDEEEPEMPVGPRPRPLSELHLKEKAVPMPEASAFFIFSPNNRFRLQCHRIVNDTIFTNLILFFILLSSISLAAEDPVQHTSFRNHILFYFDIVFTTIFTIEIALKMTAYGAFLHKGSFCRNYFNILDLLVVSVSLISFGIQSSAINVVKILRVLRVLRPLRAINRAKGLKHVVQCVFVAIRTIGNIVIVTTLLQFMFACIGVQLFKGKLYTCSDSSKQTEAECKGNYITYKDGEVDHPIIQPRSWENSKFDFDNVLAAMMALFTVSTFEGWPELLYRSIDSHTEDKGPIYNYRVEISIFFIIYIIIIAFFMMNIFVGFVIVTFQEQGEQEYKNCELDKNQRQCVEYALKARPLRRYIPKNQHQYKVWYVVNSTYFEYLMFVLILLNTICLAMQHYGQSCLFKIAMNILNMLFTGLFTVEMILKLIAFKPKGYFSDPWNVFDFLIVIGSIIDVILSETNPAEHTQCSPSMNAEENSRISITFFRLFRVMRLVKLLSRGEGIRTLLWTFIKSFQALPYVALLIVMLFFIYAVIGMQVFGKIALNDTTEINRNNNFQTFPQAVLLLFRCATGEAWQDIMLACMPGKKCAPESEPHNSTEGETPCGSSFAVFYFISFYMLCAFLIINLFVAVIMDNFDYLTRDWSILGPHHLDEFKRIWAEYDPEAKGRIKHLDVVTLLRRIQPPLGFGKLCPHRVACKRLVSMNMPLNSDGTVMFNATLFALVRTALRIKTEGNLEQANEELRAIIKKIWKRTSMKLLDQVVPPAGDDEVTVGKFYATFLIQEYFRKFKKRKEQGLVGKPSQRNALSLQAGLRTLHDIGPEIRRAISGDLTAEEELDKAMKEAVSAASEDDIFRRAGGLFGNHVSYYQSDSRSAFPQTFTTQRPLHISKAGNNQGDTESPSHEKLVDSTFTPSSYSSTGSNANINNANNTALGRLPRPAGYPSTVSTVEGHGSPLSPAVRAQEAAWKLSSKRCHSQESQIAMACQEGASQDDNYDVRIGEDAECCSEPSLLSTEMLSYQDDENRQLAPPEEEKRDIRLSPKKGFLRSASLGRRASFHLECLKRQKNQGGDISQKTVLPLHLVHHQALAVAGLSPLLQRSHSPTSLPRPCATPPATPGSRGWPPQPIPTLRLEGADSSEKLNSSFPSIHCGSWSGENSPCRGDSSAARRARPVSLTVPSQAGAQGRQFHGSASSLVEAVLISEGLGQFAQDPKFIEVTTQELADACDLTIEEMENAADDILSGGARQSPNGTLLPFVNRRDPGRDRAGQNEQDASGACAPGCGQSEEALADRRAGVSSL

The target of this assay is Voltage-dependent L-type calcium channel subunit alpha-1C (Oryctolagus cuniculus, UniProt P15381). Nature of the assay: Antagonist activity at rabbit CaV1.2alpha1C transfected in HEK293 cells by FLIPR assay. The gist of the method:
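HEK293 cells stably transfected with rabbit CaV1.2α1C cDNA, plated at 4 × 10⁴ cells/well and cultured 4 days in DMEM with 10% FBS. Calcium influx is read on a FLIPR Tetra with a Fluo-8 no-wash calcium dye.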
Turning to `O=c1cc(O)n(CCc2cccc(C(F)(F)F)c2)c(=O)n1[C@@H]1C[C@@H]2CC[C@H]1C2`, the pIC50 is 4.00.

`O=c1cc(O)n(CCc2cccc(C(F)(F)F)c2)c(=O)n1[C@H]1C[C@H]2CC[C@@H]1C2`: the pIC50 was less than 4.00.

With `CC(Cn1c(O)cc(=O)n(C2CC3CCC2C3)c1=O)c1cccc(Cl)c1` (stereo not given), the pIC50 is 5.29.

For the compound `CC(C)(Cn1c(O)cc(=O)n(C2CCCC2)c1=O)c1cccc(Cl)c1`, the pIC50 is 4.90.

Consider `O=c1cc(O)n(CC2(c3ccc(Cl)cc3)CC2)c(=O)n1C1CCCC1`, for which the negative-log IC50 (pIC50) is less than 4.00.

On to `COC(=O)[C@H](Cc1ccccc1)n1c(O)cc(=O)n(C2CCCC2)c1=O`, for which the negative logarithm of the IC50 (pIC50) is less than 4.00.

Regarding `O=c1cc(O)n(CCC(c2ccccc2)c2ccccc2)c(=O)n1C1CCCC1`, the pIC50 is 5.33.

With `O=c1cc(O)n(-c2cccc(C(F)(F)F)c2)c(=O)n1C1CCCC1`, the negative-log IC50 (pIC50) is less than 4.00.

On to `C[C@H](c1cccc2ccccc12)n1c(O)cc(=O)n(CCc2cccc(Cl)c2)c1=O`, for which the negative logarithm of the IC50 (pIC50) was 5.00.

Take `CCOC(=O)[C@@H]1CCC[C@@H]1n1c(=O)cc(O)n(CCc2cccc(Cl)c2)c1=O`: the pIC50 is 4.90.

On to `O=c1cc(O)n(CCc2cccc(Cl)c2)c(=O)n1[C@H]1CCC[C@@H]1O`, for which the negative-log IC50 (pIC50) is less than 4.00.

Turning to `O=C(O)[C@H]1CC[C@@H](n2c(=O)cc(O)n(CCc3cccc(Cl)c3)c2=O)C1`, the pIC50 is less than 4.00.

For `C[C@H]1[C@H](n2c(=O)cc(O)n(CCc3ccc(Cl)cc3)c2=O)C[C@@H]2C[C@H]1C2(C)C`, the pIC50 was less than 4.00.

As for `CC1(C)[C@@H]2CC[C@H](Cn3c(=O)cc(O)n(CCc4ccc(Cl)cc4)c3=O)[C@H]1C2`, the pIC50 was less than 4.00.

Consider `CC1(C)[C@@H]2CC[C@@]1(C)[C@@H](n1c(=O)cc(O)n(CCc3ccc(Cl)cc3)c1=O)C2`, for which the negative-log IC50 (pIC50) is less than 4.00.

As for `O=c1cc(O)n(CCc2ccc(Cl)cc2)c(=O)n1[C@H]1C[C@H]2CC[C@@H]1C2`, the pIC50 was 4.00.

`O=c1cc(O)n(CCc2ccc(Cl)cc2)c(=O)n1C[C@H]1CCCO1`: the pIC50 is less than 4.00.

With `C[C@H](C1CCCCC1)n1c(=O)cc(O)n(CCc2ccc(Cl)cc2)c1=O`, the negative logarithm of the IC50 (pIC50) was less than 4.00.

As for `C[C@@H]1[C@@H](n2c(=O)cc(O)n(CCc3cccc(Cl)c3)c2=O)C[C@H]2C[C@@H]1C2(C)C`, the pIC50 was less than 4.00.

Turning to `C[C@H]1[C@H](n2c(=O)cc(O)n(CCc3cccc(Cl)c3)c2=O)C[C@@H]2C[C@H]1C2(C)C`, the negative logarithm of the IC50 (pIC50) was less than 4.00.

On to `CC1(C)[C@@H]2CC[C@@]1(C)[C@@H](n1c(=O)cc(O)n(CCc3cccc(Cl)c3)c1=O)C2`, for which the pIC50 was less than 4.00.

With `O=c1cc(O)n(CCc2cccc(Cl)c2)c(=O)n1[C@@H]1C[C@@H]2CC[C@H]1C2`, the negative-log IC50 (pIC50) is less than 4.00.

As to `O=c1cc(O)n(CCc2cccc(Cl)c2)c(=O)n1[C@H]1C[C@H]2CC[C@@H]1C2`, the negative logarithm of the IC50 (pIC50) was less than 4.00.

Consider `C[C@H](C1CCCCC1)n1c(=O)cc(O)n(CCc2cccc(Cl)c2)c1=O`, for which the pIC50 was less than 4.00.

As to `C[C@@H](C1CCCCC1)n1c(=O)cc(O)n(CCc2cccc(Cl)c2)c1=O`, the pIC50 was less than 4.00.

Turning to `CC1(C)CCC[C@H]1n1c(=O)cc(O)n(CCc2cccc(Cl)c2)c1=O`, the pIC50 is 5.33.

`O=c1cc(O)n(CCc2cccc(Cl)c2)c(=O)n1C1CCCC1`: the negative logarithm of the IC50 (pIC50) is less than 4.00.

On to `C[C@@H](C1CCCCC1)n1c(=O)cc(O)n(CCc2ccc(Cl)cc2)c1=O`, for which the negative-log IC50 (pIC50) was less than 4.00.

For the compound `C[C@H]1CCC[C@H]1n1c(=O)cc(O)n(CCc2ccc(Cl)cc2)c1=O`, the negative-log IC50 (pIC50) was 5.00.

In the case of `C[C@@H]1CCC[C@@H]1n1c(=O)cc(O)n(CCc2ccc(Cl)cc2)c1=O`, the negative-log IC50 (pIC50) is 5.29.
